Measured values as given in ChEMBL document CHEMBL1138477, “8-(4-Methoxyphenyl)pyrazolo[1,5-a]-1,3,5-triazines: selective and centrally active corticotropin-releasing factor receptor-1 (CRF1) antagonists” (J Med Chem, 2009).

What was measured:
[1] = Binding affinity to N-type calcium channel
[2] = Volume of distribution at steady state in Beagle dog at 5 mg/kg, iv; format: ADME, organism-based, Canis lupus familiaris; parameters: dose 5 mg/kg, route intravenous; conditions: in vivo, read-out: Vdss
Summary of the method: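 Male beagle dogs (8.0-11.0 kg) dosed intravenously. Plasma sampled at 0.25, 0.5, 1, 2, 4, 6, 8, 12 and 24 h after dosing. Liquid–liquid extraction in hexane/ether, then LC/MS/MS assay (quantitation limit 1 ng/mL). Concentrations expressed as free base. Parameters obtained by noncompartmental analysis as for rat. Mean ± SD.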

[3] = Clearance in Beagle dog at 5 mg/kg, iv; format: ADME, organism-based, Canis lupus familiaris; parameters: dose 5 mg/kg, route intravenous; conditions: in vivo
Summary of the method: (§1)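 Male beagle dogs (8.0-11.0 kg) dosed iv or po (5 mg/kg oral suspension in 0.5% methylcellulose with 1% Tween-80); plasma sampled 0.25-24 h; liquid-liquid extraction with hexane/ether, LC/MS/MS, quantitation limit 1 ng/mL (2.42 nM); noncompartmental parameters as free base.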

Rattus norvegicus [4] = assay: Anxiolytic-like activity in Sprague-Dawley rat assessed as decrease in latency to exit dark chamber at 10 mg/kg, po measured after 1 hr by defensive withdrawal test relative to control; format: functional; parameters: scale not given: the % may be the effect or the level left
Summary of the method: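 Male Sprague-Dawley rats (180-300 g), individually housed; open field with cylindrical dark chamber; oral dosing in 0.25% Methocel 1 h before a 15 min session scored blind via video; latency to place all four paws in open field recorded, maximum 900 s; test doses 1.0, 3.0, 10, 30 mg/kg; positive control at 10 mg/kg; n = 12/dose; Kruskal-Wallis then Mann-Whitney U.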

[5] = biological target: T1, Alpha-1B adrenergic receptor (Homo sapiens, UniProt P35368); assay: Binding affinity to adrenergic alpha-1b receptor
T1 sequence (P35368 whole entry): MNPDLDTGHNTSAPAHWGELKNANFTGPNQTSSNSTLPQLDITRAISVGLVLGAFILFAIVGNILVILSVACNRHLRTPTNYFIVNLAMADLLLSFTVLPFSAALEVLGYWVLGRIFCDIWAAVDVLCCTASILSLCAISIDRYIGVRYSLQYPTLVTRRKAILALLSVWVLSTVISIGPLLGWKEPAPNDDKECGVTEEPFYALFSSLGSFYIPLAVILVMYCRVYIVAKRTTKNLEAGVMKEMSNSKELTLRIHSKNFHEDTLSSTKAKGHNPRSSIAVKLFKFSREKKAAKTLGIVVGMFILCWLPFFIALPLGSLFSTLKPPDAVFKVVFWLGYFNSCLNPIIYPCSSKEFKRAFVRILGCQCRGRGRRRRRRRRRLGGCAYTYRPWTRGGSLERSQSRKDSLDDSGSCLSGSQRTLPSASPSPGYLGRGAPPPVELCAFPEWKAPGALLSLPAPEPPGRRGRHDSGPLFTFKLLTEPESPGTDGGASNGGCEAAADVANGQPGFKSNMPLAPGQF

Rattus norvegicus [6] = assay: Hepatic blood flow in iv dosed female Sprague-Dawley CD rat; format: ADME, organism-based, Liver; conditions: in vivo
[7] = biological target: T2, Alpha-1A adrenergic receptor (Homo sapiens, UniProt P35348); assay: Binding affinity to adrenergic Alpha-1A receptor
T2 sequence (P35348 whole entry): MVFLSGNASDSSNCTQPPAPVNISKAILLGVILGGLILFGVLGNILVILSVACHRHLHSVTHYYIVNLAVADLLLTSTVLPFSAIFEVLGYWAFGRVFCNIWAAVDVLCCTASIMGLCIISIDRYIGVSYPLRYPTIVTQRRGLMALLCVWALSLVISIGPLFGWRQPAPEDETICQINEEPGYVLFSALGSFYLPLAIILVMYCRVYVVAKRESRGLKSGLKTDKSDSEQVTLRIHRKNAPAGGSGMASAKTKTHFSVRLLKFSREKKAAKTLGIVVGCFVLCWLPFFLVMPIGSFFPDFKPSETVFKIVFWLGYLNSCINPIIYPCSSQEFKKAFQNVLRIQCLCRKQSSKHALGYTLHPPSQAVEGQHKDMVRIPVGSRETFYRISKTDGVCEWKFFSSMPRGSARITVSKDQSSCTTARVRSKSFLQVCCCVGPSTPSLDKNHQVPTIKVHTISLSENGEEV

[8] = Binding affinity to serotonin receptor
[9] = Elimination half life in male Sprague-Dawley CD rat at 1 mg/kg, iv; format: ADME, organism-based; parameters: dose 1 mg/kg, route intravenous; conditions: in vivo, read-out: beta t1/2 (converted)
Summary of the method: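 Sprague-Dawley CD rats: 1 mg/kg iv bolus in 20% ethanol/saline (apparent pH 3.4) to 3 males and 3 females; 5 mg/kg po in 0.5% methylcellulose with 1% Tween-80 to 3 males. Jugular blood into EDTA, predose to 32 h. Free base quantified by LC/MS after solid-phase extraction (range 5-5000 nM); noncompartmental analysis; F relative to iv.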

[10] = Oral bioavailability in Beagle dog at 5 mg/kg; format: ADME, organism-based, Canis lupus familiaris; conditions: in vivo; summary of the method: as §1
[11] = Cmax in Beagle dog at 5 mg/kg, po; format: ADME, organism-based, Canis lupus familiaris; parameters: dose 5 mg/kg, route oral; conditions: in vivo; summary of the method: as §1
Rattus norvegicus [12] = assay: Toxicity in Sprague-Dawley rat assessed as time spent on rotarod at 30 mg/kg, po after 1 hr by rotarod test; format: organism-based; parameters: dose 30 mg/kg, route oral; conditions: in vivo
Summary of the method: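 Male Sprague-Dawley rats received a single oral gavage dose of 30 mg/kg (free base weight) in 0.5% methocel–Tween-80 (99:1) or vehicle alone. Behaviour was assessed 1 h postdose, as time on the rotorod in seconds for the rotorod test and total distance travelled in cm for open-field locomotor activity. Values are mean ± SEM, n = 8 per group.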

[13] = Binding affinity to L-type calcium channel
D(2) dopamine receptor = D(2) dopamine receptor (Homo sapiens, UniProt P14416); assay: Binding affinity to dopamine D2 receptor
Sequence of D(2) dopamine receptor (P14416 whole entry): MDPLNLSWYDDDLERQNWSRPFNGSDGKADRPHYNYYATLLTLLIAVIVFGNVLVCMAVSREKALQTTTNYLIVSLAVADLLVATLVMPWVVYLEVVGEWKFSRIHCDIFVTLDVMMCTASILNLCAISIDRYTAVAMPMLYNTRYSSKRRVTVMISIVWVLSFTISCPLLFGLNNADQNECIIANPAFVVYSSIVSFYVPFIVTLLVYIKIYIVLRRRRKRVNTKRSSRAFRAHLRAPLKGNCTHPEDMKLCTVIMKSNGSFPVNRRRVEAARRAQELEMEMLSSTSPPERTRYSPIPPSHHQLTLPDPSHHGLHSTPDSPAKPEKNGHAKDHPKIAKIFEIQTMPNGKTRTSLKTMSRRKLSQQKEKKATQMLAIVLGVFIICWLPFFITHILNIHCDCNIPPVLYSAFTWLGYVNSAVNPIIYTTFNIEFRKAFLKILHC

[14] = Tmax in Beagle dog at 5 mg/kg, po; format: ADME, organism-based, Canis lupus familiaris; parameters: dose 5 mg/kg, route oral; conditions: in vivo; summary of the method: as §1
[15] = biological target: T3, Alpha-2C adrenergic receptor (Homo sapiens, UniProt P18825); assay: Binding affinity to adrenergic alpha2c receptor
T3 sequence (P18825 whole entry): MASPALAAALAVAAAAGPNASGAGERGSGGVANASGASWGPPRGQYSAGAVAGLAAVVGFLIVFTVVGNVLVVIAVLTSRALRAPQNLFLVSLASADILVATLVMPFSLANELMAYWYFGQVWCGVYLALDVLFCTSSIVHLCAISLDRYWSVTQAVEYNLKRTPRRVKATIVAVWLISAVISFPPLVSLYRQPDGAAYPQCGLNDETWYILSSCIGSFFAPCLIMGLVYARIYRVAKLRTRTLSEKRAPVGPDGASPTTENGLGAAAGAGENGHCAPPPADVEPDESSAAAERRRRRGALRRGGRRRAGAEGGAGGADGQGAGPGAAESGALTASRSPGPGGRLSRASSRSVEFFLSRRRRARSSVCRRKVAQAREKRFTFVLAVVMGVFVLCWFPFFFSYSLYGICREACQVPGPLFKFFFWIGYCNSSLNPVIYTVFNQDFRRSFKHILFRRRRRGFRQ

[16] = Elimination half life in Beagle dog at 5 mg/kg, iv; format: ADME, organism-based, Canis lupus familiaris; parameters: dose 5 mg/kg, route intravenous; conditions: in vivo, read-out: beta t1/2 (converted); summary of the method: as §1
Canis familiaris = assay: Hepatic blood flow in iv dosed Beagle dog; format: ADME, organism-based, Canis lupus familiaris, Liver; conditions: in vivo
[17] = Oral bioavailability in Beagle dog at 20 mg/kg; format: ADME, organism-based, Canis lupus familiaris; conditions: in vivo

Row | IC50 [1] | Vd [2] | clearance [3] | IC50 [5] | QH (Rattus norvegicus [6]) | IC50 [7] | IC50 [8] | half-life [9] | bioavailability [10] | Cmax [11] | IC50 [13] | IC50 (D(2) dopamine receptor) | Tmax [14] | IC50 [15] | half-life [16] | QH (Canis familiaris) | bioavailability [17] | Compound | Activity (Rattus norvegicus [4]) | Time (Rattus norvegicus [12])
1 | > 1000 nM | 18.4 L/kg | 20 mL/min/kg | > 1000 nM | 55 mL/min/kg | > 1000 nM | > 1000 nM | 9.7 h | 34% | 2380 nM | > 1000 nM | > 1000 nM | 0.5 h | > 1000 nM | 27.3 h | 31 mL/min/kg |  | COCCN(CCOC)c1nc(C)nc2c(-c3ccc(OC)cc3C)c(C)nn12 | 73% | 158 s
2 | > 1000 nM | 23.7 L/kg | 11 mL/min/kg | > 1000 nM |  | > 1000 nM | > 1000 nM |  | 48% | 1220 nM | > 1000 nM | > 1000 nM | 0.8 h | > 1000 nM | 40.2 h | 31 mL/min/kg |  | COCCN(CCOC)c1nc(C)nc2c(-c3cc(C)c(OC)cc3C)c(C)nn12 |  | 
3 | > 1000 nM |  |  | > 1000 nM |  | > 1000 nM | > 1000 nM |  |  |  | > 1000 nM | > 1000 nM |  | > 1000 nM |  |  |  | CCC(CC)Nc1nc(C)nc2c(-c3cc(F)c(OC)cc3Cl)c(C)nn12 |  | 
4 | > 1000 nM |  |  | > 1000 nM |  | > 1000 nM | > 1000 nM |  |  |  | > 1000 nM | > 1000 nM |  | > 1000 nM |  | 31 mL/min/kg | 4.7% | CC[C@@H](C)Nc1nc(C)nc2c(-c3c(C)cc(OC)cc3OC)c(C)nn12 |  | 
